Activity calls are given as the source filed them. The calls are words filed in the database; no cut-off is given here.
Columns and labels:
Calu-3 = assay: Antiproliferative activity against human Calu-3 cells overexpressing HER2 assessed as cell growth inhibition incubated for 72 hrs by cell titer glo assay; assay type: functional, cell-based; conditions: Calu-3, 72 h
A549 [1] = assay: Antiproliferative activity against human A549 cells overexpressing HER2 assessed as cell growth inhibition incubated for 72 hrs by cell titer glo assay; assay type: functional, cell-based; conditions: A549, 72 h
Summary of the method: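 Cells seeded at 1×10^4 per well, left overnight at 37 °C/5% CO2, then exposed to a concentration series of peptide (up to 200, down to 0.01 μM) for 72 h. 1% SDS and 1% DMSO served as controls. Cells were PBS-washed, CellTiter-Glo added and luminescence read. IC50 taken from three independent experiments per cell line.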

[2] = target: Epidermal growth factor receptor and ErbB2 (HER1 and HER2) (Homo sapiens) (UniProt P04626+P00533); assay: Inhibition of HER2/EGFR dimerization in human A549 cells incubated for 48 hrs by proximity ligation assay; assay type: cell-based; conditions: dose 0.5-1 µM
Summary of the method: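 A549 or Calu-3 cells (~1×10^4/well) on chamber slides, treated 48 h with 0.5 or 1 μM peptide. Controls: no compound, and one primary antibody omitted. Cells fixed in cold methanol, primary antibodies (EGFR, HER2, HER3) applied overnight at 4 °C, then PLA probes. Red fluorescence imaged at 40x and quantified over 3–6 fields.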

[3] = target: Receptor tyrosine-protein kinase erbB-2 (Homo sapiens) (UniProt P04626); assay: Inhibition of HER2 ECD in human A549 cells assessed as reduction in Akt phosphorylation at 1 uM incubated for 40 hrs by Western blot analysis; assay type: cell-based
Receptor tyrosine-protein kinase erbB-2 (Homo sapiens), sequence (P04626 whole entry, the tested form may be a part): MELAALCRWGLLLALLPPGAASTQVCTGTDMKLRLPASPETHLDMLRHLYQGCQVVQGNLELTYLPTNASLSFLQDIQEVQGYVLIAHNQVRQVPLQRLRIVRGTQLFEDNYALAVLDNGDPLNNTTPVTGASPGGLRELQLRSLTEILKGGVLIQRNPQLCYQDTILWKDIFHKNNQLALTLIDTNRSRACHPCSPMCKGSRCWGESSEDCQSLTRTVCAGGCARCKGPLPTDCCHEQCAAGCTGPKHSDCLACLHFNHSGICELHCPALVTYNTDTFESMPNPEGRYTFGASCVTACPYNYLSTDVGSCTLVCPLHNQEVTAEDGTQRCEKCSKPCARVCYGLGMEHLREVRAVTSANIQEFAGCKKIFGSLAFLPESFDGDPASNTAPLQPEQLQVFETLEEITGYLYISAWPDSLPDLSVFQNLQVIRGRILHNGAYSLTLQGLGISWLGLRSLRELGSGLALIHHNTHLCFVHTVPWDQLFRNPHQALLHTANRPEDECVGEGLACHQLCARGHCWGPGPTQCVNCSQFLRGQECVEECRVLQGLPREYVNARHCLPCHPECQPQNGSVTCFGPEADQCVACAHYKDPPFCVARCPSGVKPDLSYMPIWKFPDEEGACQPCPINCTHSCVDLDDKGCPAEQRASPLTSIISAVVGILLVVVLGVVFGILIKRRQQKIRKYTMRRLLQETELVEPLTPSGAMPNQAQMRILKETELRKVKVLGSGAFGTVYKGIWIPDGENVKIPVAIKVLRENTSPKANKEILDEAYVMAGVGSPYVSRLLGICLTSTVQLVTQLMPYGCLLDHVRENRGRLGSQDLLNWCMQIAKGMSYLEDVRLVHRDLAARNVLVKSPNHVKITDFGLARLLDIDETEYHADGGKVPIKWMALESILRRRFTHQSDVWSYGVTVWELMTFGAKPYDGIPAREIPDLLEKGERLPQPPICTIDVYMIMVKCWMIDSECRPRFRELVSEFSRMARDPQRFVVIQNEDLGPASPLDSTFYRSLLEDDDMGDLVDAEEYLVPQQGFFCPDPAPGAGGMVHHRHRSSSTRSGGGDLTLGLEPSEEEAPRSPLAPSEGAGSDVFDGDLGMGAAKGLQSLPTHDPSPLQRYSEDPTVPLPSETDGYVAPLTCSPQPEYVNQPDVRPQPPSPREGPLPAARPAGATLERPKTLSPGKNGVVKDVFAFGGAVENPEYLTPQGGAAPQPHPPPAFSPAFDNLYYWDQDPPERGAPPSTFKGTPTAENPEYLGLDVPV

[4] = Thermal stability of compound at 15 uM incubated at 25 to 75 degC by Circular dichroism spectrometry; assay type: physicochemical
Summary of the method: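 Peptide at 15 μM in acetonitrile. Ellipticity recorded from 25 to 75 °C in 5 °C steps.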

[5] = Toxicity in Foxn1nu/Foxn1+ mouse xenografted with human Calu-3 cells assessed as effect on body weight at 8 mg/kg, IT(Intratumoral) administered thrice a week for 28 days and measured on day 28; assay type: organism-based; conditions: in vivo, other, 672 h, time 28 day
[6] = Toxicity in Foxn1nu/Foxn1+ mouse xenografted with human Calu-3 cells assessed as clinical observation at 8 mg/kg, IT(Intratumoral) administered thrice a week for 28 days and measured on day 28; assay type: organism-based; conditions: in vivo, other, 672 h, time 28 day
Mus musculus = assay: In vivo inhibition of HER2/EGFR dimerization in human Calu-3 cells xenografted in Foxn1nu/Foxn1+ mouse at 8 mg/kg, IT(Intratumoral) administered thrice a week for 28 days and measured on day 28 by proximity ligation assay; assay type: functional, organism-based; conditions: time 28.0 day
Summary of the method: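 Tumors taken from the Calu-3 intratumoral study (8 mg/kg three times weekly, 28 days). Two tumors frozen at −80 °C, homogenized and immunoblotted for p-HER2. Others fixed, paraffin-embedded and sectioned at 5 μm. Sections underwent citrate pH 6.0 antigen retrieval, H2O2 block and BSA/NGS/Triton block, EGFR/HER2 primaries overnight at 4 °C, then PLA probes; imaged at 10X/40X.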

A549 [7] = assay: Antitumor activity in Red-Fluc transfected human A549 cells harbouring KRAS mutant/wild type EGFR xenografted in Foxn1nu/Foxn1+ mouse assessed as reduction in tumor growth by measuring relative luminescence intensity at 6 mg/kg, iv treated twice a week measured after 2 weeks relative to vehicle; assay type: functional, organism-based
[8] = Toxicity in BALB/c mouse assessed as Ki-67 expression in CD4+CD8+ at 6 mg/kg, iv administered on day 0 and 10 and spleenocytes collected on day 13 and incubated for 48 hrs by flow cytometry analysis; assay type: organism-based; conditions: in vivo, 360 h, time 15 day
Summary of the method: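 Female BALB/c mice given 6 mg/kg peptide in PBS i.v. (or PBS) on days 0 and 10, 12 mice in total. Splenocytes harvested day 13, RBC-lysed, and ≥2×10^6 cultured 48 h in RPMI/10% FBS with control media or peptide. Cells then stained for viability, CD3/CD4/CD8a and intracellular Ki67, and analyzed by flow cytometry.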

NCI-H1975 = assay: Synergistic antiproliferative activity against human NCI-H1975 cells assessed as combination index after 72 hrs in presence of lapatinib by cell titer glo assay; assay type: functional
[9] = Toxicity in Foxn1nu/Foxn1+ mouse xenografted with human A549 cells harbouring KRAS mutant/wild type EGFR assessed as enlarged cells in lung at 6 mg/kg, iv administered twice a week for 5 weeks; conditions: in vivo, 840 h

In the case of `CC[C@H](C)[C@H]1C(=O)NC(=O)[C@H](CCCNC(=N)N)NC(=O)C[C@@H](c2cccc3ccccc23)NC(=O)N[C@H]2CSSC[C@H](NC(=O)C[C@@H](c3cccc4ccccc34)NC(=O)[C@H](CCCNC(=N)N)NC(=O)[C@@H]3CCCN3C(=O)[C@@H]3CCCN13)C(=O)N[C@@H](Cc1ccccc1)C(=O)N1CCC[C@H]1C(=O)N[C@@H](CC(=O)O)C(=O)NC(=O)[C@H](CC(=O)O)NC(=O)[C@H](Cc1ccccc1)NC2=O`, the IC50 (Calu-3) is reported as 73 nM, the IC50 (A549 [1]) is reported as 369 nM and the inhibition [2] is reported as “Dose-Dependent Effect”. The inhibition [3] was “Active”, the Stabilty [4] was “Stable” and the Activity [5] was “Non-Toxic”. The Activity [6] was “Non-Toxic”, the inhibition (Mus musculus) was “Active” and the Activity (A549 [7]) was “Active”. The Activity [8] was “Non-Toxic”, the CI (NCI-H1975) was 0.83 and the Activity [9] was “Non-Toxic”.

Source: ChEMBL document CHEMBL4813972, “A grafted peptidomimetic for EGFR heterodimerization inhibition: Implications in NSCLC models” (Eur J Med Chem, 2021)
